≈ marks a conversion by molar mass, not a printed value.
Experiments:
Pseudomonas aeruginosa [1] = assay: Susceptibility testing against Pseudomonas aeruginosa ATCC 27853; R=Resistant; assay type: functional, organism-based
In short: (§1)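 Disk diffusion susceptibility profiling of P. aeruginosa reference and clinical isolates against empirically used antipseudomonal antibiotics. Each isolate was categorised as susceptible, intermediate or resistant.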

Pseudomonas aeruginosa [2] = assay: Susceptibility testing against Pseudomonas aeruginosa PAE_NUH01; R=Resistant; assay type: functional, organism-based; in short: as §1
Pseudomonas aeruginosa [3] = assay: Susceptibility testing against Pseudomonas aeruginosa PAE_NUH02; R=Resistant; assay type: functional, organism-based; in short: as §1
Pseudomonas aeruginosa [4] = assay: Susceptibility testing against Pseudomonas aeruginosa PAE_NUH03; R=Resistant; assay type: functional, organism-based; in short: as §1
Pseudomonas aeruginosa [5] = assay: Susceptibility testing against Pseudomonas aeruginosa PAE_NUH04; R=Resistant; assay type: functional, organism-based; in short: as §1
Pseudomonas aeruginosa [6] = assay: Susceptibility testing against Pseudomonas aeruginosa PAE_NUH05; R=Resistant; assay type: functional, organism-based; in short: as §1
Pseudomonas aeruginosa [7] = assay: Susceptibility testing against Pseudomonas aeruginosa PAE_NUH06; R=Resistant; assay type: functional, organism-based; in short: as §1
Pseudomonas aeruginosa [8] = assay: Susceptibility testing against Pseudomonas aeruginosa PAE_NUH07; R=Resistant; assay type: functional, organism-based; in short: as §1
Pseudomonas aeruginosa [9] = assay: Susceptibility testing against Pseudomonas aeruginosa PAE_NUH18; R=Resistant; assay type: functional, organism-based; in short: as §1
Pseudomonas aeruginosa [10] = assay: Susceptibility testing against Pseudomonas aeruginosa PAE_NUH19; R=Resistant; assay type: functional, organism-based; in short: as §1
Pseudomonas aeruginosa [11] = assay: Susceptibility testing against Pseudomonas aeruginosa PAE_NUH21; R=Resistant; assay type: functional, organism-based; in short: as §1
Pseudomonas aeruginosa [12] = assay: Susceptibility testing against Pseudomonas aeruginosa PAE_NUH22; R=Resistant; assay type: functional, organism-based; in short: as §1
Pseudomonas aeruginosa [13] = assay: Susceptibility testing against Pseudomonas aeruginosa PAE_NUH23; R=Resistant; assay type: functional, organism-based; in short: as §1
Pseudomonas aeruginosa [14] = assay: Susceptibility testing against Pseudomonas aeruginosa PAE_NUH24; R=Resistant; assay type: functional, organism-based; in short: as §1
Pseudomonas aeruginosa [15] = assay: Susceptibility testing against Pseudomonas aeruginosa PAE_NUH25; S=Susceptible; assay type: functional, organism-based
In short: (§2)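 Disk diffusion susceptibility profiling against a panel of empirically used antipseudomonal antibiotics. Each strain was categorised as susceptible (S) or intermediate (I).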

Pseudomonas aeruginosa [16] = assay: Susceptibility testing against Pseudomonas aeruginosa PAE_NUH17; S=Susceptible; assay type: functional, organism-based; in short: as §2
Pseudomonas aeruginosa [17] = assay: Susceptibility testing against Pseudomonas aeruginosa PAE_NUH20; S=Susceptible; assay type: functional, organism-based; in short: as §2
Pseudomonas aeruginosa [18] = assay: Susceptibility testing against Pseudomonas aeruginosa PAE_NUH22; S=Susceptible; assay type: functional, organism-based; in short: as §2
Pseudomonas aeruginosa [19] = assay: Susceptibility testing against Pseudomonas aeruginosa PAE_NUH23; S=Susceptible; assay type: functional, organism-based; in short: as §2
Pseudomonas aeruginosa [20] = assay: Susceptibility testing against Pseudomonas aeruginosa PAE_NUH24; S=Susceptible; assay type: functional, organism-based; in short: as §2
Pseudomonas aeruginosa [21] = assay: Susceptibility testing against Pseudomonas aeruginosa ATCC 27853; S=Susceptible; assay type: functional, organism-based; in short: as §2
Pseudomonas aeruginosa [22] = assay: Susceptibility testing against Pseudomonas aeruginosa PAE_NUH07; S=Susceptible; assay type: functional, organism-based; in short: as §2
Pseudomonas aeruginosa [23] = assay: Susceptibility testing against Pseudomonas aeruginosa PAE_NUH18; S=Susceptible; assay type: functional, organism-based; in short: as §2
Pseudomonas aeruginosa [24] = assay: Susceptibility testing against Pseudomonas aeruginosa PAE_NUH19; S=Susceptible; assay type: functional, organism-based; in short: as §2
Pseudomonas aeruginosa [25] = assay: Susceptibility testing against Pseudomonas aeruginosa PAE_NUH21; S=Susceptible; assay type: functional, organism-based; in short: as §2
Pseudomonas aeruginosa [26] = assay: Susceptibility testing against Pseudomonas aeruginosa PAE_NUH18; I=Intermediate; assay type: functional, organism-based; in short: as §1
Pseudomonas aeruginosa [27] = assay: Susceptibility testing against Pseudomonas aeruginosa PAE_NUH23; I=Intermediate; assay type: functional, organism-based; in short: as §1
Pseudomonas aeruginosa [28] = assay: Susceptibility testing against Pseudomonas aeruginosa PAE_NUH24; I=Intermediate; assay type: functional, organism-based; in short: as §1
Pseudomonas aeruginosa [29] = assay: In vitro minimum inhibitory concentration against Pseudomonas aeruginosa PAO-1; assay type: functional
In short: (§3)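 Broth microdilution following CLSI M100-S12. Stocks were 10 mg/mL in water, diluted in Mueller–Hinton broth to a top level of 128, then serially 2-fold in plates. Bacteria in cation-adjusted Mueller–Hinton broth were mixed 1:1 with drug and incubated 16–20 h at 35 °C. MIC was the lowest concentration with no visible growth. Run in duplicate with no-antibiotic and no-inoculum (sterility) controls.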

Staphylococcus aureus [30] = assay: In vitro minimum inhibitory concentration against Staphylococcus aureus MRSA 3359; assay type: functional; in short: as §3
Pseudomonas aeruginosa [31] = assay: In vitro minimum inhibitory concentration against Pseudomonas aeruginosa ATCC 27853; assay type: functional; in short: as §3
Staphylococcus aureus [32] = assay: In vitro minimum inhibitory concentration against Staphylococcus aureus ATCC 29213; assay type: functional; in short: as §3
Pseudomonas aeruginosa [33] = assay: Minimum inhibitory concentration against Pseudomonas aeruginosa PAE_NUH01; assay type: functional; in short: as §3
Pseudomonas aeruginosa [34] = assay: Minimum inhibitory concentration against Pseudomonas aeruginosa PAE_NUH02; assay type: functional; in short: as §3
Pseudomonas aeruginosa [35] = assay: Minimum inhibitory concentration against Pseudomonas aeruginosa PAE_NUH03; assay type: functional; in short: as §3
Pseudomonas aeruginosa [36] = assay: Minimum inhibitory concentration against Pseudomonas aeruginosa PAE_NUH04; assay type: functional; in short: as §3
Pseudomonas aeruginosa [37] = assay: Minimum inhibitory concentration against Pseudomonas aeruginosa PAE_NUH05; assay type: functional; in short: as §3
Pseudomonas aeruginosa [38] = assay: Minimum inhibitory concentration against Pseudomonas aeruginosa PAE_NUH06; assay type: functional; in short: as §3
Pseudomonas aeruginosa [39] = assay: Minimum inhibitory concentration against Pseudomonas aeruginosa PAE_NUH07; assay type: functional; in short: as §3
Pseudomonas aeruginosa [40] = assay: Minimum inhibitory concentration against Pseudomonas aeruginosa PAE_NUH17; assay type: functional; in short: as §3
Pseudomonas aeruginosa [41] = assay: Minimum inhibitory concentration against Pseudomonas aeruginosa PAE_NUH18; assay type: functional; in short: as §3
Pseudomonas aeruginosa [42] = assay: Minimum inhibitory concentration against Pseudomonas aeruginosa PAE_NUH19; assay type: functional; in short: as §3
Pseudomonas aeruginosa [43] = assay: Minimum inhibitory concentration against Pseudomonas aeruginosa PAE_NUH21; assay type: functional; in short: as §3
Pseudomonas aeruginosa [44] = assay: Minimum inhibitory concentration against Pseudomonas aeruginosa PAE_NUH22; assay type: functional; in short: as §3
Enterococcus faecalis = assay: In vitro minimum inhibitory concentration against Enterococcus faecalis 29212; assay type: functional; in short: as §3
Escherichia coli = assay: In vitro minimum inhibitory concentration against Escherichia coli ATCC 25922; assay type: functional; in short: as §3
Pseudomonas aeruginosa [45] = assay: Minimum inhibitory concentration against Pseudomonas aeruginosa PAE_NUH23; assay type: functional; in short: as §3
Pseudomonas aeruginosa [46] = assay: Minimum inhibitory concentration against Pseudomonas aeruginosa PAE_NUH24; assay type: functional; in short: as §3
Pseudomonas aeruginosa [47] = assay: Minimum inhibitory concentration against Pseudomonas aeruginosa PAE_NUH25; assay type: functional; in short: as §3
Pseudomonas aeruginosa [48] = assay: Minimum inhibitory concentration against Pseudomonas aeruginosa ATCC 27853; assay type: functional; in short: as §3
Pseudomonas aeruginosa [49] = assay: Minimum inhibitory concentration against Pseudomonas aeruginosa PAE_NUH20; assay type: functional; in short: as §3

COc1cc(Cc2cnc(N)nc2N)cc(OC)c1OC.Cc1cc(NS(=O)(=O)c2ccc(N)cc2)no1
Activity (Pseudomonas aeruginosa [1]): Resistant | Activity (Pseudomonas aeruginosa [2]): Resistant | Activity (Pseudomonas aeruginosa [3]): Resistant | Activity (Pseudomonas aeruginosa [4]): Resistant | Activity (Pseudomonas aeruginosa [5]): Resistant | Activity (Pseudomonas aeruginosa [6]): Resistant | Activity (Pseudomonas aeruginosa [7]): Resistant | Activity (Pseudomonas aeruginosa [8]): Resistant | Activity (Pseudomonas aeruginosa [9]): Resistant | Activity (Pseudomonas aeruginosa [10]): Resistant | Activity (Pseudomonas aeruginosa [11]): Resistant | Activity (Pseudomonas aeruginosa [12]): Resistant | Activity (Pseudomonas aeruginosa [13]): Resistant | Activity (Pseudomonas aeruginosa [14]): Resistant | Activity (Pseudomonas aeruginosa [15]): Susceptible | Activity (Pseudomonas aeruginosa [16]): Susceptible | Activity (Pseudomonas aeruginosa [17]): Susceptible

NCC[C@H](O)C(=O)N[C@@H]1C[C@H](N)[C@@H](O[C@H]2O[C@H](CN)[C@@H](O)[C@H](O)[C@H]2O)[C@H](O)[C@H]1O[C@H]1O[C@H](CO)[C@@H](O)[C@H](N)[C@H]1O
Activity (Pseudomonas aeruginosa [2]): Resistant | Activity (Pseudomonas aeruginosa [3]): Resistant | Activity (Pseudomonas aeruginosa [4]): Resistant | Activity (Pseudomonas aeruginosa [5]): Resistant | Activity (Pseudomonas aeruginosa [6]): Resistant | Activity (Pseudomonas aeruginosa [7]): Resistant | Activity (Pseudomonas aeruginosa [18]): Susceptible | Activity (Pseudomonas aeruginosa [19]): Susceptible | Activity (Pseudomonas aeruginosa [20]): Susceptible | Activity (Pseudomonas aeruginosa [15]): Susceptible | Activity (Pseudomonas aeruginosa [21]): Susceptible | Activity (Pseudomonas aeruginosa [22]): Susceptible | Activity (Pseudomonas aeruginosa [16]): Susceptible | Activity (Pseudomonas aeruginosa [23]): Susceptible | Activity (Pseudomonas aeruginosa [24]): Susceptible | Activity (Pseudomonas aeruginosa [17]): Susceptible | Activity (Pseudomonas aeruginosa [25]): Susceptible

GENTAMICIN
Activity (Pseudomonas aeruginosa [2]): Resistant | Activity (Pseudomonas aeruginosa [3]): Resistant | Activity (Pseudomonas aeruginosa [4]): Resistant | Activity (Pseudomonas aeruginosa [5]): Resistant | Activity (Pseudomonas aeruginosa [6]): Resistant | Activity (Pseudomonas aeruginosa [7]): Resistant | Activity (Pseudomonas aeruginosa [8]): Resistant | Activity (Pseudomonas aeruginosa [18]): Susceptible | Activity (Pseudomonas aeruginosa [15]): Susceptible | Activity (Pseudomonas aeruginosa [26]): I | Activity (Pseudomonas aeruginosa [27]): I | Activity (Pseudomonas aeruginosa [28]): I | Activity (Pseudomonas aeruginosa [21]): Susceptible | Activity (Pseudomonas aeruginosa [16]): Susceptible | Activity (Pseudomonas aeruginosa [24]): Susceptible | Activity (Pseudomonas aeruginosa [17]): Susceptible | Activity (Pseudomonas aeruginosa [25]): Susceptible

CN(CCCCN(C)C[C@@H](O)CO[C@@H]1[C@@H](O)[C@H](N)C[C@H](N)[C@H]1O[C@H]1O[C@H](CN)[C@@H](O)[C@H](O)[C@H]1N)C[C@@H](O)CO[C@@H]1[C@@H](O)[C@H](N)C[C@H](N)[C@H]1O[C@H]1O[C@H](CN)[C@@H](O)[C@H](O)[C@H]1N
MIC (Pseudomonas aeruginosa [29]): 8 µg/mL (≈ 9.16 µM) | MIC (Staphylococcus aureus [30]): 16 µg/mL (≈ 18.3 µM) | MIC (Pseudomonas aeruginosa [31]): 8 µg/mL (≈ 9.16 µM) | MIC (Staphylococcus aureus [32]): 1 µg/mL (≈ 1.15 µM) | MIC (Pseudomonas aeruginosa [33]): 12.5 µg/mL (≈ 14.3 µM) | MIC (Pseudomonas aeruginosa [34]): 6.3 µg/mL (≈ 7.22 µM) | MIC (Pseudomonas aeruginosa [35]): 6.3 µg/mL (≈ 7.22 µM) | MIC (Pseudomonas aeruginosa [36]): 6.3 µg/mL (≈ 7.22 µM) | MIC (Pseudomonas aeruginosa [37]): 6.3 µg/mL (≈ 7.22 µM) | MIC (Pseudomonas aeruginosa [38]): 12.5 µg/mL (≈ 14.3 µM) | MIC (Pseudomonas aeruginosa [39]): 6.3 µg/mL (≈ 7.22 µM) | MIC (Pseudomonas aeruginosa [40]): > 32 µg/mL | MIC (Pseudomonas aeruginosa [41]): 16 µg/mL (≈ 18.3 µM) | MIC (Pseudomonas aeruginosa [42]): 16 µg/mL (≈ 18.3 µM) | MIC (Pseudomonas aeruginosa [43]): 16 µg/mL (≈ 18.3 µM) | MIC (Pseudomonas aeruginosa [44]): 8 µg/mL (≈ 9.16 µM) | MIC (Enterococcus faecalis): > 50 µg/mL | MIC (Escherichia coli): 4 µg/mL (≈ 4.58 µM) | MIC (Pseudomonas aeruginosa [45]): > 32 µg/mL | MIC (Pseudomonas aeruginosa [46]): 32 µg/mL (≈ 36.7 µM) | MIC (Pseudomonas aeruginosa [47]): 8 µg/mL (≈ 9.16 µM) | MIC (Pseudomonas aeruginosa [48]): 8 µg/mL (≈ 9.16 µM) | MIC (Pseudomonas aeruginosa [49]): 16 µg/mL (≈ 18.3 µM)

Source: ChEMBL document CHEMBL1143542, “Structure-activity relationships of bivalent aminoglycosides and evaluation of their microbiological activities” (2005)
